Source: ChEMBL document CHEMBL1145832, “Histamine-releasing activity and binding to the FcepsilonRI alpha human mast cell receptor subunit of mast cell degranulating peptide analogues with alanine substitutions” (J Med Chem, 2003)
Where a SMILES comes first, the peptide text is derived from it.

organism: Rattus norvegicus; experiment: Concentration of peptide at 50% maximal histamine release at concentration 10e-5 M; type: functional
In short: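 Rat peritoneal mast cells (Sprague–Dawley) lavaged into carbonate- and divalent-cation-free Tyrode's with 15 mM Hepes pH 7.2, 0.1% BSA, purified on Accudenz gradient; (1–2) × 10^3 cells/well with peptide, 37 °C 20 min. Residual cellular histamine freed by Triton X-100 then TFA, measured fluorometrically with phthalaldehyde/NaOH; n = 6; nonlinear regression.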

Compound | ED50
CC[C@H](C)[C@H](N)C(=O)N[C@@H](CCCCN)C(=O)N[C@@H](CS)C(=O)N[C@@H](CC(N)=O)C(=O)N[C@@H](CS)C(=O)N[C@@H](CCCCN)C(=O)N[C@@H](CCCN=C(N)N)C(=O)N[C@@H](Cc1c[nH]cn1)C(=O)N[C@H](C(=O)N[C@H](C(=O)N[C@@H](C)C(=O)N1CCC[C@H]1C(=O)N[C@@H](Cc1c[nH]cn1)C(=O)N[C@H](C(=O)N[C@@H](CS)C(=O)N[C@@H](CCCN=C(N)N)C(=O)N[C@@H](CCCCN)C(=O)N[C@H](C(=O)N[C@@H](CS)C(=O)NCC(=O)N[C@@H](CCCCN)C(=O)N[C@@H](CC(N)=O)C(N)=O)[C@@H](C)CC)[C@@H](C)CC)[C@@H](C)CC)C(C)C (H-IKCNCKRHVIAPHICRKICGKN-NH2) | 1.07
CC[C@H](C)[C@H](N)C(=O)N[C@@H](CCCCN)C(=O)N[C@@H](CS)C(=O)N[C@@H](CC(N)=O)C(=O)N[C@@H](CS)C(=O)N[C@@H](C)C(=O)N[C@@H](CCCN=C(N)N)C(=O)N[C@@H](Cc1c[nH]cn1)C(=O)N[C@H](C(=O)N[C@H](C(=O)N[C@@H](CCCCN)C(=O)N1CCC[C@H]1C(=O)N[C@@H](Cc1c[nH]cn1)C(=O)N[C@H](C(=O)N[C@@H](CS)C(=O)N[C@@H](CCCN=C(N)N)C(=O)N[C@@H](CCCCN)C(=O)N[C@H](C(=O)N[C@@H](CS)C(=O)NCC(=O)N[C@@H](CCCCN)C(=O)N[C@@H](CC(N)=O)C(N)=O)[C@@H](C)CC)[C@@H](C)CC)[C@@H](C)CC)C(C)C (H-IKCNCARHVIKPHICRKICGKN-NH2) | 12.54
CC[C@H](C)[C@H](N)C(=O)N[C@@H](CCCCN)C(=O)N[C@@H](CS)C(=O)N[C@@H](CC(N)=O)C(=O)N[C@@H](CS)C(=O)N[C@@H](CCCCN)C(=O)N[C@@H](CCCN=C(N)N)C(=O)N[C@@H](Cc1c[nH]cn1)C(=O)N[C@H](C(=O)N[C@H](C(=O)N[C@@H](CCCCN)C(=O)N1CCC[C@H]1C(=O)N[C@@H](Cc1c[nH]cn1)C(=O)N[C@H](C(=O)N[C@@H](CS)C(=O)N[C@@H](CCCN=C(N)N)C(=O)N[C@@H](C)C(=O)N[C@H](C(=O)N[C@@H](CS)C(=O)NCC(=O)N[C@@H](CCCCN)C(=O)N[C@@H](CC(N)=O)C(N)=O)[C@@H](C)CC)[C@@H](C)CC)[C@@H](C)CC)C(C)C (H-IKCNCKRHVIKPHICRAICGKN-NH2) | 0.77

target: T1, High affinity immunoglobulin epsilon receptor subunit alpha (Homo sapiens, UniProt P12319); experiment: Binding affinity towards Fc-epsilon RI-alpha human mast cell receptor was determined
T1 sequence (P12319 whole entry): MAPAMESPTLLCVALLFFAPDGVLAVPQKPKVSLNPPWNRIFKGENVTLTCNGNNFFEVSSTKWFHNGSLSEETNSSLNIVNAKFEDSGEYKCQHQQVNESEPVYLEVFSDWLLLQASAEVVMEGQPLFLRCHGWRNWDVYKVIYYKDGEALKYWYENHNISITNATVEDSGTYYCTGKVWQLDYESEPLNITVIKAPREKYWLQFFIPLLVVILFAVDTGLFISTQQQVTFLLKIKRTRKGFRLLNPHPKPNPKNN
In short: (§1)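 Competitive fluorescence polarization: FcεRIα subunit of human IgE receptor expressed in insect cells (7 nM) with fluorescein-labelled MCD peptide tracer (4 nM) in PBS pH 7.4, unlabelled peptide 7–500 μM, 25 °C 5 min. Ex 485/em 535 nm, mP; tracer-alone background subtracted; mean of many consecutive readings; IC50 by nonlinear regression.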

IC50 [µM] | Compound
153 | CC[C@H](C)[C@H](N)C(=O)N[C@@H](CCCCN)C(=O)N[C@@H](CS)C(=O)N[C@@H](CC(N)=O)C(=O)N[C@@H](CS)C(=O)N[C@@H](CCCCN)C(=O)N[C@@H](CCCNC(=N)N)C(=O)N[C@@H](Cc1cnc[nH]1)C(=O)N[C@H](C(=O)N[C@H](C(=O)N[C@@H](C)C(=O)N1CCC[C@H]1C(=O)N[C@@H](Cc1cnc[nH]1)C(=O)N[C@H](C(=O)N[C@@H](CS)C(=O)N[C@@H](CCCNC(=N)N)C(=O)N[C@@H](CCCCN)C(=O)N[C@H](C(=O)N[C@@H](CS)C(=O)NCC(=O)N[C@@H](CCCCN)C(=O)N[C@@H](CC(N)=O)C(N)=O)[C@@H](C)CC)[C@@H](C)CC)[C@@H](C)CC)C(C)C (H-IKCNCKRHVIAPHICRKICGKN-NH2)
153 | CC[C@H](C)[C@H](N)C(=O)N[C@@H](CCCCN)C(=O)N[C@@H](CS)C(=O)N[C@@H](CC(N)=O)C(=O)N[C@@H](CS)C(=O)N[C@@H](CCCCN)C(=O)N[C@@H](CCCNC(=N)N)C(=O)N[C@@H](Cc1cnc[nH]1)C(=O)N[C@H](C(=O)N[C@H](C(=O)N[C@@H](CCCCN)C(=O)N1CCC[C@H]1C(=O)N[C@@H](Cc1cnc[nH]1)C(=O)N[C@H](C(=O)N[C@@H](CS)C(=O)N[C@@H](CCCNC(=N)N)C(=O)N[C@@H](C)C(=O)N[C@H](C(=O)N[C@@H](CS)C(=O)NCC(=O)N[C@@H](CCCCN)C(=O)N[C@@H](CC(N)=O)C(N)=O)[C@@H](C)CC)[C@@H](C)CC)[C@@H](C)CC)C(C)C (H-IKCNCKRHVIKPHICRAICGKN-NH2)
71 | CC[C@H](C)[C@H](N)C(=O)N[C@@H](CCCCN)C(=O)N[C@@H](CS)C(=O)N[C@@H](CC(N)=O)C(=O)N[C@@H](CS)C(=O)N[C@@H](C)C(=O)N[C@@H](CCCNC(=N)N)C(=O)N[C@@H](Cc1cnc[nH]1)C(=O)N[C@H](C(=O)N[C@H](C(=O)N[C@@H](CCCCN)C(=O)N1CCC[C@H]1C(=O)N[C@@H](Cc1cnc[nH]1)C(=O)N[C@H](C(=O)N[C@@H](CS)C(=O)N[C@@H](CCCNC(=N)N)C(=O)N[C@@H](CCCCN)C(=O)N[C@H](C(=O)N[C@@H](CS)C(=O)NCC(=O)N[C@@H](CCCCN)C(=O)N[C@@H](CC(N)=O)C(N)=O)[C@@H](C)CC)[C@@H](C)CC)[C@@H](C)CC)C(C)C (H-IKCNCARHVIKPHICRKICGKN-NH2)

Compound | IC50 [µM]
CC[C@H](C)[C@H](N)C(=O)N[C@@H](C)C(=O)N[C@@H](CS)C(=O)N[C@@H](CC(N)=O)C(=O)N[C@@H](CS)C(=O)N[C@@H](CCCCN)C(=O)N[C@@H](CCCN=C(N)N)C(=O)N[C@@H](Cc1c[nH]cn1)C(=O)N[C@H](C(=O)N[C@H](C(=O)N[C@@H](CCCCN)C(=O)N1CCC[C@H]1C(=O)N[C@@H](Cc1c[nH]cn1)C(=O)N[C@H](C(=O)N[C@@H](CS)C(=O)N[C@@H](CCCN=C(N)N)C(=O)N[C@@H](CCCCN)C(=O)N[C@H](C(=O)N[C@@H](CS)C(=O)NCC(=O)N[C@@H](CCCCN)C(=O)N[C@@H](CC(N)=O)C(N)=O)[C@@H](C)CC)[C@@H](C)CC)[C@@H](C)CC)C(C)C (H-IACNCKRHVIKPHICRKICGKN-NH2) | 82
CC[C@H](C)[C@H](N)C(=O)N[C@@H](CCCCN)C(=O)N[C@@H](CS)C(=O)N[C@@H](CC(N)=O)C(=O)N[C@@H](CS)C(=O)N[C@@H](CCCCN)C(=O)N[C@@H](CCCN=C(N)N)C(=O)N[C@@H](Cc1c[nH]cn1)C(=O)N[C@H](C(=O)N[C@H](C(=O)N[C@@H](CCCCN)C(=O)N1CCC[C@H]1C(=O)N[C@@H](Cc1c[nH]cn1)C(=O)N[C@H](C(=O)N[C@@H](CS)C(=O)N[C@@H](CCCN=C(N)N)C(=O)N[C@@H](CCCCN)C(=O)N[C@H](C(=O)N[C@@H](CS)C(=O)NCC(=O)N[C@@H](C)C(=O)N[C@@H](CC(N)=O)C(N)=O)[C@@H](C)CC)[C@@H](C)CC)[C@@H](C)CC)C(C)C (H-IKCNCKRHVIKPHICRKICGAN-NH2) | 153

target: T1, High affinity immunoglobulin epsilon receptor subunit alpha; experiment: Binding affinity towards Fc-epsilon RI-alpha mast cell receptor human mast cell receptor was determined; in short: as §1

Compound | IC50 [µM]
CC[C@H](C)[C@H](N)C(=O)N[C@@H](CCCCN)C(=O)N[C@@H](CS)C(=O)N[C@@H](CC(N)=O)C(=O)N[C@@H](CS)C(=O)N[C@@H](CCCCN)C(=O)N[C@@H](CCCN=C(N)N)C(=O)N[C@@H](Cc1c[nH]cn1)C(=O)N[C@H](C(=O)N[C@H](C(=O)N[C@@H](CCCCN)C(=O)N1CCC[C@H]1C(=O)N[C@@H](Cc1c[nH]cn1)C(=O)N[C@H](C(=O)N[C@@H](CS)C(=O)N[C@@H](CCCN=C(N)N)C(=O)N[C@@H](CCCCN)C(=O)N[C@H](C(=O)N[C@@H](CS)C(=O)NCC(=O)N[C@@H](CCCCN)C(=O)N[C@@H](CC(N)=O)C(N)=O)[C@@H](C)CC)[C@@H](C)CC)[C@@H](C)CC)C(C)C (H-IKCNCKRHVIKPHICRKICGKN-NH2) | 114
